# Measured values taken from ChEMBL document CHEMBL1134346, “Labeling and evaluation of N-[11C]methylated quinoline-2-carboxamides as potential radioligands for visualization of peripheral benzodiazepine receptors” (J Med Chem, 2001).
# Tests used:
# Rattus norvegicus [1] = organism: Rattus norvegicus; assay: Tissue (cortex) distribution in Albino male CD rats after 15 minutes expressed as percent of injected dose per gram of organ.; format: ADME, organism-based; settings: in vivo, 0.25 h
# Procedure, shortened: (§1)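 Radioligand given in saline into tail vein of male albino CD rats (225-250 g); 100-200 µCi per animal, 1-2 Ci/µmol at injection depending on radioligand. Three rats per time point were decapitated under light ether anaesthesia. Blood, plasma, brain regions and washed organs were weighed and gamma-counted. Uptake is %I.D./g tissue, mean ± SD.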
# Rattus norvegicus [2] = organism: Rattus norvegicus; assay: Tissue (pituitary) distribution in Albino male CD rats after 30 minutes expressed as percent of injected dose per gram of organ.; format: ADME, organism-based, Pituitary gland; settings: in vivo, 0.5 h
# Procedure, shortened: (§2)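 Male albino CD rats (225-250 g) received the 11C-labelled radioligand in saline by tail-vein injection. Three rats per time point were decapitated under light ether anaesthesia at 5, 15, 30, 60 or 90 min. Blood was collected heparinized and plasma separated by centrifugation. The pituitary was dissected from the brain. Lung, liver (three-lobe pieces) and right deltoid muscle were sampled, washed in cold saline, gamma-counted and weighed. Results are %I.D./g.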
# Rattus norvegicus [3] = organism: Rattus norvegicus; assay: Tissue (lung) distribution in Albino male CD rats after 15 minutes expressed as percent of injected dose per gram of organ.; format: ADME, organism-based; settings: in vivo, 0.25 h; procedure, shortened: as §2
# [4] = biological target: Translocator protein (Rattus norvegicus) (UniProt P16257); assay: Tissue (muscle) concentration of radioactivity at 30 min post-injection into Albino male CD rats after pretreatment with cold PK 11195.; format: functional
# Sequence of Translocator protein (Rattus norvegicus) (P16257 whole entry, looked up): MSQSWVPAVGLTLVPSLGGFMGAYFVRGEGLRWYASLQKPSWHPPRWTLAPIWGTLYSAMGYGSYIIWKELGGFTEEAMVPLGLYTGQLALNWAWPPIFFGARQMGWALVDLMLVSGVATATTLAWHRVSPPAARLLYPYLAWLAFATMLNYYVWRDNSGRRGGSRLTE
# Procedure, shortened: (§3)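 Blocking study in male albino CD rats, five per group. Immediately before the 11C radioligand (in saline, i.v. tail vein), rats received 30 µL tail-vein PK 11195 (5 mg/kg; 1.4-1.6 mg) in DMSO:EtOH 1:1, or vehicle. Rats were decapitated at 30 min. Tissues were dissected, washed, gamma-counted and weighed as in the biodistribution study. Results are %I.D./g.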
# Rattus norvegicus [5] = organism: Rattus norvegicus; assay: Tissue (pituitary) distribution in Albino male CD rats after 15 minutes expressed as percent of injected dose per gram of organ.; format: ADME, organism-based, Pituitary gland; settings: in vivo, 0.25 h; procedure, shortened: as §2
# Rattus norvegicus [6] = organism: Rattus norvegicus; assay: Tissue (cortex) distribution in Albino male CD rats after 30 minutes expressed as percent of injected dose per gram of organ.; format: ADME, organism-based; settings: in vivo, 0.5 h; procedure, shortened: as §1
# [7] = biological target: Translocator protein (Rattus norvegicus) (UniProt P16257); assay: Tissue (cortex) concentration of radioactivity at 30 min post-injection into Albino male CD rats after pretreatment with cold PK 11195.; format: functional
# Procedure, shortened: (§4)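 Separate groups of five rats received tail-vein PK 11195 (1.4-1.6 mg; 5 mg/kg) in 30 µL DMSO:EtOH 1:1, or vehicle alone, immediately before iv radioligand (90-170 µCi in saline, 0.9-1 Ci/µmol). Rats were decapitated at 30 min and tissues gamma-counted; values are %I.D./g.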
# Rattus norvegicus [8] = organism: Rattus norvegicus; assay: Tissue (kidney) distribution in Albino male CD rats after 5 minutes expressed as percent of injected dose per gram of organ.; format: ADME, organism-based; settings: in vivo; procedure, shortened: as §1
# Rattus norvegicus [9] = organism: Rattus norvegicus; assay: Tissue (lung) concentration of radioactivity at 30 min post-injection into Albino male CD rats with vehicle.; format: ADME, organism-based; settings: in vivo, 0.5 h; procedure, shortened: as §3
# Rattus norvegicus [10] = organism: Rattus norvegicus; assay: Tissue (adrenal gland) distribution in Albino male CD rats after 30 minutes expressed as percent of injected dose per gram of organ.; format: ADME, organism-based; settings: in vivo, 0.5 h; procedure, shortened: as §1
# [11] = biological target: Translocator protein (Rattus norvegicus) (UniProt P16257); assay: Tissue (adrenal gland) concentration of radioactivity at 30 min post-injection into Albino male CD rats after pretreatment with cold PK 11195.; format: functional, tissue-based; procedure, shortened: as §4
# Rattus norvegicus [12] = organism: Rattus norvegicus; assay: Tissue (spleen) distribution in Albino male CD rats after 60 minutes expressed as percent of injected dose per gram of organ.; format: ADME, organism-based; settings: in vivo, 1 h
# Rattus norvegicus [13] = organism: Rattus norvegicus; assay: Tissue (muscle) concentration of radioactivity at 30 min post-injection into Albino male CD rats with vehicle.; format: ADME, organism-based; settings: in vivo, 0.5 h; procedure, shortened: as §3
# Rattus norvegicus [14] = organism: Rattus norvegicus; assay: Tissue (testicle) distribution in Albino male CD rats after 15 minutes expressed as percent of injected dose per gram of organ.; format: ADME, organism-based; settings: in vivo, 0.25 h; procedure, shortened: as §2
# Rattus norvegicus [15] = organism: Rattus norvegicus; assay: Tissue (pituitary) distribution in Albino male CD rats after 90 minutes expressed as percent of injected dose per gram of organ.; format: ADME, organism-based, Pituitary gland; settings: in vivo, 1.5 h; procedure, shortened: as §2
# Rattus norvegicus [16] = organism: Rattus norvegicus; assay: Tissue (adrenal gland) distribution in Albino male CD rats after 60 minutes expressed as percent of injected dose per gram of organ.; format: ADME, organism-based; settings: in vivo, 1 h; procedure, shortened: as §1
# Rattus norvegicus [17] = organism: Rattus norvegicus; assay: Tissue (muscle) distribution in Albino male CD rats after 30 minutes expressed as percent of injected dose per gram of organ.; format: ADME, organism-based; settings: in vivo, 0.5 h; procedure, shortened: as §2
# Rattus norvegicus [18] = organism: Rattus norvegicus; assay: Tissue (spleen) distribution in Albino male CD rats after 30 minutes expressed as percent of injected dose per gram of organ.; format: ADME, organism-based; settings: in vivo, 0.5 h; procedure, shortened: as §2
# Rattus norvegicus [19] = organism: Rattus norvegicus; assay: Tissue (blood) distribution in Albino male CD rats after 15 minutes expressed as percent of injected dose per gram of organ.; format: ADME, organism-based; settings: in vivo, 0.25 h; procedure, shortened: as §1
# [20] = biological target: Translocator protein (Rattus norvegicus) (UniProt P16257); assay: Tissue (kidney) concentration of radioactivity at 30 min post-injection into Albino male CD rats after pretreatment with cold PK 11195.; format: functional, tissue-based; procedure, shortened: as §4
# Rattus norvegicus [21] = organism: Rattus norvegicus; assay: Tissue (lung) distribution in Albino male CD rats after 5 minutes expressed as percent of injected dose per gram of organ.; format: ADME, organism-based; settings: in vivo; procedure, shortened: as §2
# [22] = biological target: Translocator protein (Rattus norvegicus) (UniProt P16257); assay: Tissue (pituitary) concentration of radioactivity at 30 min post-injection into Albino male CD rats after pretreatment with cold PK 11195.; format: functional, tissue-based; settings: Pituitary gland; procedure, shortened: as §3
# Rattus norvegicus [23] = organism: Rattus norvegicus; assay: Tissue (heart) distribution in Albino male CD rats after 15 minutes expressed as percent of injected dose per gram of organ.; format: ADME, organism-based; settings: in vivo, 0.25 h; procedure, shortened: as §1
# Rattus norvegicus [24] = organism: Rattus norvegicus; assay: Tissue (lung) distribution in Albino male CD rats after 30 minutes expressed as percent of injected dose per gram of organ.; format: ADME, organism-based; settings: in vivo, 0.5 h; procedure, shortened: as §2
# Rattus norvegicus [25] = organism: Rattus norvegicus; assay: Tissue (kidney) distribution in Albino male CD rats after 15 minutes expressed as percent of injected dose per gram of organ.; format: ADME, organism-based; settings: in vivo, 0.25 h; procedure, shortened: as §1
# Rattus norvegicus [26] = organism: Rattus norvegicus; assay: Tissue (plasma) distribution in Albino male CD rats after 60 minutes expressed as percent of injected dose per gram of organ.; format: ADME, organism-based; settings: in vivo, 1 h; procedure, shortened: as §2
# [27] = biological target: Translocator protein (Rattus norvegicus) (UniProt P16257); assay: Tissue (liver) concentration of radioactivity at 30 min post-injection into Albino male CD rats after pretreatment with cold PK 11195.; format: functional, tissue-based; procedure, shortened: as §4
# Rattus norvegicus [28] = organism: Rattus norvegicus; assay: Tissue (cerebellum) distribution in Albino male CD rats after 30 minutes expressed as percent of injected dose per gram of organ.; format: ADME, organism-based; settings: in vivo, 0.5 h; procedure, shortened: as §1
# Rattus norvegicus [29] = organism: Rattus norvegicus; assay: Tissue (cortex) concentration of radioactivity at 30 min post-injection into Albino male CD rats with vehicle.; format: ADME, organism-based; settings: in vivo, 0.5 h; procedure, shortened: as §4
# Rattus norvegicus [30] = organism: Rattus norvegicus; assay: Tissue (pituitary) distribution in Albino male CD rats after 5 minutes expressed as percent of injected dose per gram of organ.; format: ADME, organism-based, Pituitary gland; settings: in vivo; procedure, shortened: as §2
# Rattus norvegicus [31] = organism: Rattus norvegicus; assay: Tissue (blood) distribution in Albino male CD rats after 5 minutes expressed as percent of injected dose per gram of organ.; format: ADME, organism-based; settings: in vivo; procedure, shortened: as §1
# Rattus norvegicus [32] = organism: Rattus norvegicus; assay: Tissue (liver) distribution in Albino male CD rats after 5 minutes expressed as percent of injected dose per gram of organ.; format: ADME, organism-based; settings: in vivo; procedure, shortened: as §2
# Rattus norvegicus [33] = organism: Rattus norvegicus; assay: Tissue (kidney) distribution in Albino male CD rats after 90 minutes expressed as percent of injected dose per gram of organ.; format: ADME, organism-based; settings: in vivo, 1.5 h; procedure, shortened: as §1
# Rattus norvegicus [34] = organism: Rattus norvegicus; assay: Tissue (spleen) distribution in Albino male CD rats after 90 minutes expressed as percent of injected dose per gram of organ.; format: ADME, organism-based; settings: in vivo, 1.5 h
# Rattus norvegicus [35] = organism: Rattus norvegicus; assay: Tissue (kidney) concentration of radioactivity at 30 min post-injection into Albino male CD rats with vehicle.; format: ADME, organism-based; settings: in vivo, 0.5 h; procedure, shortened: as §4
# [36] = biological target: Translocator protein (Rattus norvegicus) (UniProt P16257); assay: Tissue (heart) concentration of radioactivity at 30 min post-injection into Albino male CD rats after pretreatment with cold PK 11195.; format: functional; procedure, shortened: as §4
# Rattus norvegicus [37] = organism: Rattus norvegicus; assay: Tissue (liver) distribution in Albino male CD rats after 60 minutes expressed as percent of injected dose per gram of organ.; format: ADME, organism-based; settings: in vivo, 1 h; procedure, shortened: as §2
# Rattus norvegicus [38] = organism: Rattus norvegicus; assay: Tissue (intestine) distribution in Albino male CD rats after 60 minutes expressed as percent of injected dose per gram of organ.; format: ADME, organism-based; settings: in vivo, 1 h; procedure, shortened: as §1
# Rattus norvegicus [39] = organism: Rattus norvegicus; assay: Tissue (muscle) distribution in Albino male CD rats after 5 minutes expressed as percent of injected dose per gram of organ.; format: ADME, organism-based; settings: in vivo; procedure, shortened: as §2
# Rattus norvegicus [40] = organism: Rattus norvegicus; assay: Tissue (cerebellum) distribution in Albino male CD rats after 5 minutes expressed as percent of injected dose per gram of organ.; format: ADME, organism-based; settings: in vivo; procedure, shortened: as §1
smiles,measurement,setting,value
CCC(C)N(C)C(=O)c1nc2ccccc2c(-c2ccccc2F)c1C (stereo not given),I.D./g,Rattus norvegicus [1],0.11%
same,I.D./g,Rattus norvegicus [2],0.12%
same,I.D./g,Rattus norvegicus [3],2.25%
same,I.D./g,[4],< 0.03%
same,I.D./g,Rattus norvegicus [5],0.27%
same,I.D./g,Rattus norvegicus [6],0.1%
same,I.D./g,[7],< 0.02%
same,I.D./g,Rattus norvegicus [8],0.41%
same,I.D./g,Rattus norvegicus [9],0.56%
same,I.D./g,Rattus norvegicus [10],2.78%
same,I.D./g,[11],< 0.78%
same,I.D./g,Rattus norvegicus [12],0.65%
same,I.D./g,Rattus norvegicus [13],0.05%
same,I.D./g,Rattus norvegicus [14],0.09%
same,I.D./g,Rattus norvegicus [15],0.15%
same,I.D./g,Rattus norvegicus [16],2.85%
same,I.D./g,Rattus norvegicus [17],0.1%
same,I.D./g,Rattus norvegicus [18],0.77%
same,I.D./g,Rattus norvegicus [19],0.14%
same,I.D./g,[20],0.12%
same,I.D./g,Rattus norvegicus [21],2.37%
same,I.D./g,[22],> 0.06%
same,I.D./g,Rattus norvegicus [23],0.86%
same,I.D./g,Rattus norvegicus [24],2.09%
same,I.D./g,Rattus norvegicus [25],0.73%
same,I.D./g,Rattus norvegicus [26],0.06%
same,I.D./g,[27],< 0.45%
same,I.D./g,Rattus norvegicus [28],0.09%
same,I.D./g,Rattus norvegicus [29],0.05%
same,I.D./g,Rattus norvegicus [30],0.16%
same,I.D./g,Rattus norvegicus [31],0.11%
same,I.D./g,Rattus norvegicus [32],0.41%
same,I.D./g,Rattus norvegicus [33],0.46%
same,I.D./g,Rattus norvegicus [34],0.71%
same,I.D./g,Rattus norvegicus [35],0.35%
same,I.D./g,[36],< 0.11%
same,I.D./g,Rattus norvegicus [37],0.45%
same,I.D./g,Rattus norvegicus [38],0.25%
same,I.D./g,Rattus norvegicus [39],0.06%
same,I.D./g,Rattus norvegicus [40],0.1%
